An excerpt weighted towards active compounds, which were near 1.9% of everything screened.
bCat nuc transl: beta-catenin nuclear translocation modulation; HeLa beta-catenin nuclear translocation, immunofluorescence imaging; nuclear translocation activity, % at 5 µM; 190,000 tested, 0.3% active;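 active means nuclear translocation activity above 50% at 5 µM, with a well cell count of 50 or more; inconclusive means wells under 50 cells across six images, flagged as toxic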;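 further: per-cell ratio of nuclear to cytoplasmic median beta-catenin stain intensity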
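Assay system: human HeLa cells, native beta-catenin; doses: 5 µM primary, 0.02–20 µM confirmation; incubation: compound treatment 24 h, 37°C, 5% CO2; technique: fluorescence imaging of beta-catenin antibody stain plus DAPI; measure: % activation, nuclear-to-cytoplasmic median beta-catenin signal ratio per cell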
ROMK mod: modulates human ROMK potassium channel activity. 130,000 tested, 2% active. B-score at 10 µM. AID 1918. Tet-inducible ROMK, thallium flux fluorescence; actives lie on both sides. P48048;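 active means signal ratio slope over the read window, or its plate-corrected B-score, at least 3 SD from the plate mean, either direction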;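 further: B-score of the F/F0 ratio slope over 7 to 12 s after thallium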
Target sequence (P48048 whole entry, looked up): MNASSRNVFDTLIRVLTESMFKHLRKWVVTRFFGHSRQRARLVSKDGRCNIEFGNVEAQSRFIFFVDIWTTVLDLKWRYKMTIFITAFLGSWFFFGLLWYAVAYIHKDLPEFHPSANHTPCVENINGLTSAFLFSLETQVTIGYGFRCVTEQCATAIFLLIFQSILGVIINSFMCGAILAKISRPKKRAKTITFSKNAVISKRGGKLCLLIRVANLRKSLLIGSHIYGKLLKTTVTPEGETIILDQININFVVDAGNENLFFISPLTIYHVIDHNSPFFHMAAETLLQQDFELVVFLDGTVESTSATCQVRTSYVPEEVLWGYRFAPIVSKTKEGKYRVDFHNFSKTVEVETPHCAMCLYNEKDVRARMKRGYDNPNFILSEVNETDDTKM
MT stabilize HCS: microtubule stabilizers in HeLa cells; HeLa tubulin immunostaining HCS, 24 h; share of cells brighter than vehicle mean+2SD; % tubulin-high responders, % at 10 µM; 200,000 tested, 0.83% active; AID 2205;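 active means plate Z-score above 3 for both tubulin-high and condensed-nucleus cell shares, with cell loss under 80%, at 10 µM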;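 further: anti alpha tubulin signal scored within the nucleus-defined area of each cell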
ROMK hit retest: confirmation of human ROMK potassium channel modulators; shares compounds with ROMK mod; ROMK thallium flux, fluorescence ratio; hits give low values; normalized thallium flux (F/F0 slope) at 10 µM; 3,000 tested, 54% active; AID 1917;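 active means Flux at 10 µM at least 3 SD below or above vehicle control mean in one or both replicates; inconclusive means no clear call, values can overlap the other calls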
Hits are given with their value; 0 = inactive; ? = inconclusive; - = no result given.

SMILES	bCat nuc transl	ROMK mod	MT stabilize HCS	ROMK hit retest
COc1ccc(-c2nc(C=O)cs2)cc1	0	-	-	-
O=C(Cn1c(C(=O)NCC2CCCO2)cc2sccc21)c1ccccc1 (configuration not stated)	0	-	0	-
CCOC(=O)c1cc(-c2ccc(OC(F)F)cc2)nc2c1c(=O)[nH]c(=O)n2C	-	0	0	-
Cc1c(Cl)cccc1NC(=O)CCC(=O)NNC(=O)c1ccccc1	0	-	0	-
Cc1ccc[n+](CC(=O)c2ccc(NC(=O)c3ccccc3)cc2)c1	0	0	0	-
NS(=O)(=O)c1ccc2nc(NC(=O)c3ccncc3)sc2c1	0	0	0	-
O=C(NC(=S)Nc1cc(S(=O)(=O)N2CCOCC2)ccc1N1CCOCC1)C1CCCC1	0	0	0	-
O=C1CCCc2nc3c(cc21)C(O)Oc1ccccc1-3 (configuration not stated)	0	-	0	0
CS(=O)(=O)Nc1ccc(C(=O)Nc2ccccc2C(=O)N2CCCC2)cc1	0	-	0	0
Cc1oc2c(c1C(=O)O)C(=O)c1ccccc1C2=O	0	0	0	-
CC1CCCCC1NC(=O)/C(C#N)=C/c1ccc2c(c1)OCCO2 (configuration not stated)	-	0	0	-
CCOC(=O)N1C(=O)C2(CCCCC2)N(c2ccccc2Cl)C1=S	0	0	0	-
Cc1ccc(SC[C@H](CC(C)C)N2CCN(C)CCC2=O)cc1	0	-	-	-
COc1ccc(/C(CC2OC(=O)c3ccccc32)=N\NC(N)=O)cc1 (configuration not stated)	0	0	0	-
Cc1c(NC(=O)Nc2ccc(Cl)cc2)c(=O)n(-c2ccccc2)n1C	0	-	0	-
CC(C)(C)C1=CC(=O)C(=O)C(C(C)(C)C)=C1	-	-2.3	0	0.058
O=S(=O)(NCCc1ccccn1)c1ccc(F)c(F)c1	0	-	0	-
C=CCNC(=O)/C(C#N)=C/c1ccc2c(c1)OCCO2	0	0	0	-
CC(=Nc1cccc(O)c1)c1sc2ccccc2c1O	0	-2.43	0	0.0582
Cc1cc(Cl)c(S(=O)(=O)Nc2ccc3c(c2)OCCO3)cc1OCC(=O)NC1CCCCC1	-	-3.2	0	0.066
COc1ccc(Cl)cc1C(=O)Nc1nnn(C)n1	-	-	0	-
c1cncc(-c2nc(N3CCCCCC3)c3ccccc3n2)c1	0	0	0	-
CCCNC(=S)N1CCN(C(c2ccccc2)c2ccccc2)CC1	0	-3.2	0	0
N#Cc1ccccc1Cn1c(=O)n(CCCC(=O)NCc2ccc3c(c2)OCO3)c(=O)c2ccccc21	0	3.59	0	0
COc1cc(OC)c(S(=O)(=O)NC(C)C)cc1S(=O)(=O)NC(C)C	0	0	0	-
SMILES	bCat nuc transl	ROMK mod	MT stabilize HCS	ROMK hit retest
C/C=C/C=N/NC(=O)CN(c1ccc(Br)cc1)S(=O)(=O)c1ccccc1	0	0	0	-
CCOc1ccc(N2C(=O)Nc3ccccc3C2(O)C(=O)NCc2ccc3c(c2)OCO3)cc1 (configuration not stated)	-	-	0	-
Cc1ccc(-n2c3nc(=O)[nH]c(=O)c-3cc3cc([N+](=O)[O-])ccc32)cc1	0	-6.6	0	0.038
Cc1cc(NS(=O)(=O)c2ccc(NC(=O)c3cc4cc(Br)ccc4oc3=O)cc2)no1	0	0	0	-
COc1ccc(CCNC(=O)C2CCN(Cc3nc(-c4ccccc4F)oc3C)CC2)cc1OC	0	0	0	-
CC(C)(C)C1=CC(=Nc2ccccc2N)C=C(C(C)(C)C)C1=O	0	0	0	-
C/C(CCc1ccco1)=N/NC(=O)CCC(=O)Nc1ccc(Br)cc1	0	0	0	-
O=C(CSc1nccn1-c1ncc(C(F)(F)F)cc1Cl)c1ccc(Cl)cc1	0	-	0	-
O=C1CC(/C=C/c2ccccc2)=Nc2ccccc2N1	0	0	0	-
CC1CCN(CCCNC(=O)c2ccc3c(=O)n(Cc4ccc(Cl)cc4)c(=S)[nH]c3c2)CC1	0	-2.67	0	0.061
O=C1CC(/C=C/c2ccc(Cl)cc2)=Nc2ccccc2N1	0	-3.39	0	0.0588
Clc1ccc(-c2nnc(CNC3CC3)o2)cc1	0	-	0	-
COC(=O)c1sccc1-n1cccc1C(=O)C(=O)Nc1ccc(F)cc1	0	0	0	-
COc1ccc(C(=O)OCN2C(=O)c3ccccc3C2=O)cc1	0	-	0	-
COc1cc(C(C[N+](=O)[O-])c2c(-c3ccccc3)cc3ccccn23)cc(OC)c1OC (configuration not stated)	0	0	0	-
Cc1ccc(NC(=O)C(=O)Nc2ccc(C)cn2)nc1	0	0	0	-
Cc1ccc(S(=O)(=O)Nc2cc(NC(=O)CN3CCOCC3)ccc2Cl)cc1	0	-	0	0
COc1cccc(-n2nnnc2SCC(=O)Nc2ccc(C(C)=O)cc2)c1	0	0	0	-
Cc1ccc(C(=O)NC(C)C(c2cccs2)N2CCCC2)s1 (configuration not stated)	0	-3.56	0	0
CCC1CCc2c(sc(NC(=O)C3c4ccccc4Oc4ccccc43)c2C(N)=O)C1 (configuration not stated)	0	-	0	-
Cc1nc(COC(=O)c2ccc(S(=O)(=O)N3CCCC3)cc2)cs1	0	0	0	-
O=C(CC(c1ccco1)S(=O)(=O)c1ccccc1)c1ccccc1 (configuration not stated)	0	0	0	-
COc1ccc(CCC(C)NC2C3CC4CC(C3)CC2C4)cc1 (configuration not stated)	0	-	0	0.0571
Cc1ccc(S(=O)(=O)c2c(C(=O)c3ccccc3)cnc3cc4c(cc23)OCCO4)cc1	0	-	0	-
CCn1ncc(/C=N\NC(=O)c2ccc3c(c2)c(C)c(C)n3Cc2ccccc2)c1C	0	0	0	-
SMILES	bCat nuc transl	ROMK mod	MT stabilize HCS	ROMK hit retest
COc1ccc(N(CC(=O)Nc2ccccc2C(N)=O)S(=O)(=O)c2ccc(C)c([N+](=O)[O-])c2)cc1	0	0	0	0.067
CCC(=C(c1ccc(OC)cc1)c1ccc(OC)cc1)c1cn(CC(O)CN2CCN(C)CC2)c2ccccc12 (configuration not stated)	0	0	0	-
Cc1ccc(S(=O)(=O)N2CCCCC2)c(C)c1NS(C)(=O)=O	0	0	0	-
CN(C)c1ccc(/C=N/NC(=O)c2cccc(C(=O)N/N=C/c3ccc(N(C)C)cc3)n2)cc1	0	0	0	-
COc1ccc(/C=C/C(=O)Nc2ccc(OC)nc2)cc1	0	0	0	-
O=c1c2ccccc2nc(/C=C/c2ccc([N+](=O)[O-])cc2)n1CCCO	0	0	0	-
Cc1cc(Cl)ccc1Oc1nccc(N(C)C)c1C#N	0	-	0	-
COC(=O)/C(=C\c1ccc(O)cc1)c1nc2ccccc2[nH]1	0	0	0	-
O=C1c2cccc3c(N4CCCCC4)ccc(c23)C(=O)N1c1ccccc1O	0	-5.2	0	0.051
N#C/C(=C/c1ccc(CNC(=O)C(=O)Nc2cc(Cl)cc(Cl)c2)o1)C(=O)NCc1cccnc1	0	-	0	-
O=C(Nc1ccccn1)c1ccc(Br)c(S(=O)(=O)N2CCCCC2)c1	-	0	0	-
Cc1[nH][nH]c(=O)c1C(c1ccc([N+](=O)[O-])cc1)c1c(C)[nH][nH]c1=O	0	-	-	-
Cc1[nH][nH]c(=O)c1C(c1ccc(O)c([N+](=O)[O-])c1)c1c(C)[nH][nH]c1=O	0	-	0	0
Cc1ccc(S(=O)(=O)Nc2ccc(NC(=O)CN3CCCCC3)cc2)cc1	0	0	0	-

High-throughput results from PubChem BioAssay.
